Measured values from ChEMBL document CHEMBL1649317, “Acquisition of a transposon encoding extended-spectrum beta-lactamase SHV-12 by Pseudomonas aeruginosa isolates during the clinical course of a burn patient” (2010).
Values after ≈ are worked out from the molar mass of the structure shown.

Legend:
Pseudomonas aeruginosa [1] = assay: Antimicrobial activity against SHV-12 ESBL producing Pseudomonas aeruginosa isolate 2204 isolated from burn patient by broth microdilution method; type: functional
How it was run: (§1)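 MICs were determined by broth microdilution following the CLSI proposal. For clavulanic acid combinations, clavulanate was held at a fixed concentration. The seven isolates came from a single burn patient over the clinical course. P072204 was taken from sputum; all others were taken from burn sites. Isolates were typed by PCR for blaSHV and IS26.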

Pseudomonas aeruginosa [2] = assay: Antimicrobial activity against SHV-12 ESBL producing Pseudomonas aeruginosa isolate 2201 isolated from burn patient by broth microdilution method in presence of beta-lactamase inhibitor clavulanic acid; type: functional
Pseudomonas aeruginosa [3] = assay: Antimicrobial activity against SHV-12 ESBL producing Pseudomonas aeruginosa isolate 2207 isolated from burn patient by broth microdilution method in presence of beta-lactamase inhibitor clavulanic acid; type: functional
Pseudomonas aeruginosa [4] = assay: Antimicrobial activity against SHV-12 ESBL producing Pseudomonas aeruginosa isolate 2202 isolated from burn patient by broth microdilution method; type: functional; how it was run: as §1
Pseudomonas aeruginosa [5] = assay: Antimicrobial activity against SHV-12 ESBL producing Pseudomonas aeruginosa isolate 2201 isolated from burn patient by broth microdilution method; type: functional; how it was run: as §1
Pseudomonas aeruginosa [6] = assay: Antimicrobial activity against SHV-12 ESBL producing Pseudomonas aeruginosa isolate 2206 isolated from burn patient by broth microdilution method; type: functional; how it was run: as §1
Pseudomonas aeruginosa [7] = assay: Antimicrobial activity against SHV-12 ESBL non-producing Pseudomonas aeruginosa isolate 2203 isolated from burn patient by broth microdilution method in presence of beta-lactamase inhibitor clavulanic acid
Pseudomonas aeruginosa [8] = assay: Antimicrobial activity against SHV-12 ESBL producing Pseudomonas aeruginosa isolate 2207 isolated from burn patient by broth microdilution method; type: functional; how it was run: as §1
Pseudomonas aeruginosa [9] = assay: Antimicrobial activity against SHV-12 ESBL producing Pseudomonas aeruginosa isolate 2206 isolated from burn patient by broth microdilution method in presence of beta-lactamase inhibitor clavulanic acid; type: functional
Pseudomonas aeruginosa [10] = assay: Antimicrobial activity against SHV-12 ESBL producing Pseudomonas aeruginosa isolate 2205 isolated from burn patient by broth microdilution method in presence of beta-lactamase inhibitor clavulanic acid; type: functional
Pseudomonas aeruginosa [11] = assay: Antimicrobial activity against SHV-12 ESBL non-producing Pseudomonas aeruginosa isolate 2202 isolated from burn patient by broth microdilution method in presence of beta-lactamase inhibitor clavulanic acid
Pseudomonas aeruginosa [12] = assay: Antimicrobial activity against SHV-12 ESBL producing Pseudomonas aeruginosa isolate 2203 isolated from burn patient by broth microdilution method; type: functional; how it was run: as §1
Pseudomonas aeruginosa [13] = assay: Antimicrobial activity against SHV-12 ESBL producing Pseudomonas aeruginosa isolate 2205 isolated from burn patient by broth microdilution method; type: functional; how it was run: as §1
Pseudomonas aeruginosa [14] = assay: Antimicrobial activity against SHV-12 ESBL non-producing Pseudomonas aeruginosa isolate 2204 isolated from burn patient by broth microdilution method in presence of beta-lactamase inhibitor clavulanic acid

Row | SMILES | MIC (Pseudomonas aeruginosa [1]) | MIC (Pseudomonas aeruginosa [2]) | MIC (Pseudomonas aeruginosa [3]) | MIC (Pseudomonas aeruginosa [4]) | MIC (Pseudomonas aeruginosa [5]) | MIC (Pseudomonas aeruginosa [6]) | MIC (Pseudomonas aeruginosa [7]) | MIC (Pseudomonas aeruginosa [8]) | MIC (Pseudomonas aeruginosa [9]) | MIC (Pseudomonas aeruginosa [10]) | MIC (Pseudomonas aeruginosa [11]) | MIC (Pseudomonas aeruginosa [12]) | MIC (Pseudomonas aeruginosa [13]) | MIC (Pseudomonas aeruginosa [14])
1 | CCN1CCN(C(=O)N[C@@H](C(=O)N[C@@H]2C(=O)N3[C@@H]2SC(C)(C)[C@@H]3C(=O)O)c2ccccc2)C(=O)C1=O [PIPERACILLIN] | 16 µg/mL (≈ 30.9 µM) | 16 µg/mL | 256 µg/mL | 32 µg/mL (≈ 61.8 µM) | 16 µg/mL (≈ 30.9 µM) | 512 µg/mL (≈ 989 µM) | 16 µg/mL | 512 µg/mL (≈ 989 µM) | 256 µg/mL | 128 µg/mL | 32 µg/mL | 16 µg/mL (≈ 30.9 µM) | 256 µg/mL (≈ 495 µM) | 16 µg/mL
2 | C[C@H]1[C@H](NC(=O)/C(=N\OC(C)(C)C(=O)O)c2csc(N)n2)C(=O)N1S(=O)(=O)O [AZTREONAM] |  |  |  |  |  | 512 µg/mL (≈ 1180 µM) |  | 512 µg/mL (≈ 1180 µM) |  |  |  |  | 512 µg/mL (≈ 1180 µM) | 
3 | NCC[C@H](O)C(=O)N[C@@H]1C[C@H](N)[C@@H](O[C@H]2O[C@H](CN)[C@@H](O)[C@H](O)[C@H]2O)[C@H](O)[C@H]1O[C@H]1O[C@H](CO)[C@@H](O)[C@H](N)[C@H]1O [AMIKACIN] | 4 µg/mL (≈ 6.83 µM) |  |  | 4 µg/mL (≈ 6.83 µM) | 4 µg/mL (≈ 6.83 µM) | 128 µg/mL (≈ 219 µM) |  | 128 µg/mL (≈ 219 µM) |  |  |  | 4 µg/mL (≈ 6.83 µM) | 128 µg/mL (≈ 219 µM) | 
4 | CC1(C)S[C@@H]2[C@H](NC(=O)[C@H](C(=O)O)c3ccsc3)C(=O)N2[C@H]1C(=O)O [TICARCILLIN] | 64 µg/mL (≈ 166 µM) | 16 µg/mL | > 512 µg/mL | 32 µg/mL (≈ 83.2 µM) | 16 µg/mL (≈ 41.6 µM) | > 512 µg/mL | 32 µg/mL | > 512 µg/mL | > 512 µg/mL | > 512 µg/mL | 32 µg/mL | 32 µg/mL (≈ 83.2 µM) | > 512 µg/mL | 64 µg/mL
5 | CO/N=C(\C(=O)N[C@@H]1C(=O)N2C(C(=O)[O-])=C(C[N+]3(C)CCCC3)CS[C@H]12)c1csc(N)n1 |  |  |  |  |  | 512 µg/mL (≈ 1070 µM) |  | 512 µg/mL (≈ 1070 µM) |  |  |  |  | 256 µg/mL (≈ 533 µM) | 
6 | CO/N=C(\C(=O)N[C@@H]1C(=O)N2C(C(=O)O)=C(COC(C)=O)CS[C@H]12)c1csc(N)n1 [CEFOTAXIME] | 64 µg/mL (≈ 141 µM) | 16 µg/mL | 64 µg/mL | 256 µg/mL (≈ 562 µM) | 16 µg/mL (≈ 35.1 µM) | 512 µg/mL (≈ 1120 µM) | 128 µg/mL | 512 µg/mL (≈ 1120 µM) | 64 µg/mL | 64 µg/mL | 256 µg/mL | 128 µg/mL (≈ 281 µM) | 512 µg/mL (≈ 1120 µM) | 64 µg/mL
7 | CC(C)(O/N=C(\C(=O)N[C@@H]1C(=O)N2C(C(=O)[O-])=C(C[n+]3ccccc3)CS[C@H]12)c1csc(N)n1)C(=O)O [CEFTAZIDIME] | 4 µg/mL (≈ 7.32 µM) | 2 µg/mL | 16 µg/mL | 16 µg/mL (≈ 29.3 µM) | 2 µg/mL (≈ 3.66 µM) | 512 µg/mL (≈ 937 µM) | 8 µg/mL | 512 µg/mL (≈ 937 µM) | 16 µg/mL | 16 µg/mL | 16 µg/mL | 8 µg/mL (≈ 14.6 µM) | 512 µg/mL (≈ 937 µM) | 4 µg/mL
